Results on 30 compounds are retold here after ChEMBL document CHEMBL1148844, “5-((1H-pyrazol-4-yl)methylene)-2-thioxothiazolidin-4-one inhibitors of ADAMTS-5” (Bioorg Med Chem Lett, 2007).

Usually pIC50 stands for the IC50 on a negative log10 scale, so that one unit is a factor of ten. A lower pIC50 goes with a large IC50. In general, inhibition refers to the percentage by which the read-out fell short of the control. High values mean strong suppression, low ones little suppression.

SMILES strings stand for the structures. pIC50: −log10 of the molar value.

One assay addresses T1, A disintegrin and metalloproteinase with thrombospondin motifs 4 (Homo sapiens, UniProt O75173).
T1 sequence (O75173 whole entry): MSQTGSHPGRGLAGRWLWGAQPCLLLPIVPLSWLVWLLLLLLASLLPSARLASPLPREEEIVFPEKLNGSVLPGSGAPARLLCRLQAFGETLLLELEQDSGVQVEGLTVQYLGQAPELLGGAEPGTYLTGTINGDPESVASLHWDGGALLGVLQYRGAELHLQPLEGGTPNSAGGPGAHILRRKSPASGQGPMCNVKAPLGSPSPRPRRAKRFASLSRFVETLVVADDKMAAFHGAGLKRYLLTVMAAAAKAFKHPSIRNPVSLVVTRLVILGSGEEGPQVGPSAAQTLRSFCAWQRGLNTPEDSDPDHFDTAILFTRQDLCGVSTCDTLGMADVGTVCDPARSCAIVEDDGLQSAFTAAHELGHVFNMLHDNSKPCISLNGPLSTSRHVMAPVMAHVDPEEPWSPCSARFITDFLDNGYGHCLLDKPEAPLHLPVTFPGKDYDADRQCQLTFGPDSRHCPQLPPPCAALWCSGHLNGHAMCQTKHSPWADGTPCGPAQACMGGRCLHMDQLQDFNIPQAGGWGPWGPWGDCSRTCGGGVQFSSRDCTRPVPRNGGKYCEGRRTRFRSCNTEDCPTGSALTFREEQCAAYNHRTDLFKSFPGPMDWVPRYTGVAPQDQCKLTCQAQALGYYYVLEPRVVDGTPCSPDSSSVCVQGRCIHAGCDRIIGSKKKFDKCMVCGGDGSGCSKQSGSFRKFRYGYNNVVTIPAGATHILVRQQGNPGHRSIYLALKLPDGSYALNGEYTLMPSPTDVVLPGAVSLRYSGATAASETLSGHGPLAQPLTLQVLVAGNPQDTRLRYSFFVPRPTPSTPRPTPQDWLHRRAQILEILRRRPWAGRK
Briefly: Inhibition of ADAMTS4 by FRET assay.
Compound `Cn1nc(C(F)(F)F)c(/C=C2\SC(=S)NC2=O)c1SCc1ccc(C(C)(C)C)cc1` gave a negative-log IC50 (pIC50) of 5.12.

Another assay has as its target T2, A disintegrin and metalloproteinase with thrombospondin motifs 5 (Homo sapiens, UniProt Q9UNA0).
T2 sequence (Q9UNA0 whole entry): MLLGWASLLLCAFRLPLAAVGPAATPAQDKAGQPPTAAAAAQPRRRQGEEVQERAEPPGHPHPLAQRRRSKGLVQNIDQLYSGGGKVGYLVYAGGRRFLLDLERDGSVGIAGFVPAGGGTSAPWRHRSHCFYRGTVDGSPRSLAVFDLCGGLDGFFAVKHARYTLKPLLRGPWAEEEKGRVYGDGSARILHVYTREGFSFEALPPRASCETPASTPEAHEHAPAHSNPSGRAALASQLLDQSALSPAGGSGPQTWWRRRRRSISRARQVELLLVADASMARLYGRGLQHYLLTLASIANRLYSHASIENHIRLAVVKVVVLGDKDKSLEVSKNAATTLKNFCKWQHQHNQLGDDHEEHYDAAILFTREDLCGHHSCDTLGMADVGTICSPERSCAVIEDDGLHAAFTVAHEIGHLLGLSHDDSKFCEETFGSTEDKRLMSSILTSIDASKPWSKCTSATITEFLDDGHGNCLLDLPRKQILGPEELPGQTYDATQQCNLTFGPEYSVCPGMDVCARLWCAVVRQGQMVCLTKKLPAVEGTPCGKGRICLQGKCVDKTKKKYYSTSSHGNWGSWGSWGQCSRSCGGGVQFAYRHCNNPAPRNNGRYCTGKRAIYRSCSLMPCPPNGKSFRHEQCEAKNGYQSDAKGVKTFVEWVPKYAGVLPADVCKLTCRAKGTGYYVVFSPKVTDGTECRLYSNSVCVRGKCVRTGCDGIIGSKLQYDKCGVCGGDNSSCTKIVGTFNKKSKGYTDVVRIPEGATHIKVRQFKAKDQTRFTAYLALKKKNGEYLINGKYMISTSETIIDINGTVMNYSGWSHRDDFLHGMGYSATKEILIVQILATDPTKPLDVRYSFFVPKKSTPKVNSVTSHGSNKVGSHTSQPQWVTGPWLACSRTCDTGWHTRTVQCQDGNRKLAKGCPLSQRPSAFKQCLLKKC
Nature of the assay: Inhibition of ADAMTS5 by FRET assay. In short, it runs like this:
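Aggrecanase-2 (ADAMTS-5) inhibition reported as IC50 in µM. Values are means of two independent experiments, with standard deviations of ±10%.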
With `Cc1ccc(Sc2c(/C=C3\SC(=S)NC3=O)c(-c3ccccc3)nn2C)cc1`, the pIC50 was 5.08. For the compound `O=C1NC(=S)S/C1=C\c1c(-c2ccccc2)nn(-c2ccccc2)c1SCc1ccco1`, the pIC50 was 5.17. `O=C1NC(=S)S/C1=C\c1c(-c2ccccc2)nn(C2CCCCC2)c1SCc1ccco1` gave a pIC50 of 5.34. On the same count and under the same terms, under `O=C1NC(=S)S/C1=C\c1c(C(F)(F)F)nn(-c2ccccc2)c1OCCc1ccc(Cl)cc1` stands 5.38; under `Cn1nc(C(F)(F)F)c(/C=C2\SC(=S)NC2=O)c1SCc1ccccc1Cl`, 4.63; under `Cn1nc(C(F)(F)F)c(/C=C2\SC(=S)NC2=O)c1SCc1ccc(C(C)(C)C)cc1`, 5.66. Same read-out and setting: under `CN1CCN(c2c(/C=C3\SC(=S)NC3=O)c(-c3ccccc3)nn2-c2ccccc2)CC1` stands 5.34; under `O=C1NC(=S)S/C1=C\c1c(C(F)(F)F)nn(-c2ccccc2)c1OCCc1cccs1`, 5.04. Same read-out and setting: under `O=C1NC(=S)S/C1=C\c1c(-c2ccccc2)nn(C2CCCCC2)c1N1CCN(c2ncccn2)CC1` stands 5.10; under `Cn1nc(-c2ccccc2)c(/C=C2\SC(=S)NC2=O)c1SCc1ccco1`, 4.85; under `O=C1NC(=S)S/C1=C\c1c(-c2ccccc2)nn(-c2ccccc2)c1SCc1cccs1`, 5.43. `O=C1NC(=S)S/C1=C\c1c(C(F)(F)F)nn(-c2ccccc2)c1N1CCN(c2ccc(Cl)cc2)CC1` gave a pIC50 of 5.68. Same read-out and setting: under `O=C1NC(=S)S/C1=C\c1c(C(F)(F)F)nn(-c2ccccc2)c1SCc1ccc(Cl)cc1` stands 5.60; under `O=C1NC(=S)S/C1=C\c1c(C(F)(F)F)nn(C2CCCCC2)c1N1CCN(c2ncccn2)CC1`, 4.93; under `O=C1NC(=S)S/C1=C\c1c(C(F)(F)F)nn(C2CCCCC2)c1SCc1ccc(Cl)cc1`, 5.38.

In turn, `O=C1NC(=S)SC1Cc1c(C(F)(F)F)nn(-c2ccccc2)c1SCc1ccc(Cl)cc1` (stereo unspecified) showed a pIC50 of 5.24. Same read-out and setting: to `O=C1NC(=S)S/C1=C\c1c(C(F)(F)F)nn(-c2ccccc2)c1SCc1ccccc1` belongs 4.77. Still for that read-out and setting: to `Cn1nc(C(F)(F)F)c(/C=C2\SC(=S)NC2=O)c1N1CCN(c2ccc(Cl)cc2)CC1` belongs 5.05. On the same count and under the same terms, to `O=C1NC(=S)S/C1=C\c1c(C(F)(F)F)nn(-c2ccccc2)c1OCCc1ccc(F)cc1` belongs 5.15; to `Cn1nc(C(F)(F)F)c(/C=C2\SC(=S)NC2=O)c1SCc1ccc(Cl)cc1`, 5.96.

In a further assay the target is T3, A disintegrin and metalloproteinase with thrombospondin motifs 5 (Homo sapiens) (UniProt Q9UNA0).
T3 sequence (whole entry): T2 sequence (Q9UNA0 whole entry)
Nature of the assay: Inhibition of ADAMTS5 at 20 uM by FRET assay. In short, it runs like this:
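Percent inhibition of aggrecanase-2 (ADAMTS-5) measured at a single 20 µM compound level. Reported values are means of two experiments, with standard deviations of ±10%.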
As to `CN1CCN(c2c(/C=C3\SC(=S)NC3=O)c(C(F)(F)F)nn2-c2ccccc2)CC1`, the inhibition worked out at 45%.

Take `Cn1nc(C(F)(F)F)c(/C=C2\SC(=S)NC2=O)c1Sc1ccc(Cl)cc1`: the inhibition amounted to 47%.

For `Cn1nc(C(F)(F)F)c(/C=C2\SC(=S)NC2=O)c1SCc1cccs1`, the inhibition came to 40%. Same read-out and setting: to `O=C1NC(=S)SC1Cc1c(C(F)(F)F)nn(-c2ccccc2)c1SCc1ccco1` (stereo unspecified) belongs 42%; to `Cn1nc(C(F)(F)F)c(/C=C2\SC(=S)NC2=O)c1Sc1ccccc1`, 28%; to `O=C1NC(=S)S/C1=C\c1c(C(F)(F)F)nn(-c2ccccc2)c1SCc1ccco1`, 42%. Same read-out and setting: under `COc1ccc(CCOc2c(/C=C3\SC(=S)NC3=O)c(C(F)(F)F)nn2-c2ccccc2)cc1` stands 31%; under `CN1CCN(c2c(CC3SC(=S)NC3=O)c(C(F)(F)F)nn2-c2ccccc2)CC1` (stereo unspecified), less than 40%; under `COc1ccc(CSc2c(/C=C3\SC(=S)NC3=O)c(C(F)(F)F)nn2C)cc1`, 53%. Same read-out and setting: to `Cn1nc(C(F)(F)F)c(/C=C2\SC(=S)NC2=O)c1SCc1ccccc1` belongs 44%.
